Series [1] has as its target T1, Cannabinoid receptor 2 (Homo sapiens, UniProt P34972). The series is described as follows: Inverse agonist activity at human CB2 receptor expressed in CHO cells assessed as effect on [35S]-GTPgammaS binding after 1 hrs by beta counting. In kind it is functional, cell-based. For orientation: GTPγS is a poorly hydrolysed GTP analogue; its binding reports G protein activation.

The subject of series [2] is Kidney. The series is described as follows: Biodistribution in NMRI mouse kidney at 6 MBq/ml, iv after 60 mins by gamma counting. In kind it is ADME, organism-based. The settings on record: in vivo, 1 h. In a few lines:
(§1)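 Tracer formulated in saline at about 6 MBq/ml (diluted HPLC-purified product); 100 µl given into a tail vein. Mice killed by decapitation at 2 or 60 min p.i.; organs, body parts and blood dissected, weighed and gamma-counted. Values as %ID (cpm in organ/total cpm recovered), %ID/g, or SUV. Total blood mass taken as 7% of body mass. Mean SD, n = 4 per time point.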

For series [3], the system named is Liver. The series is described as follows: Biodistribution in NMRI mouse liver at 6 MBq/ml, iv after 60 mins by gamma counting. In kind it is ADME, organism-based. The settings on record: in vivo, 1 h. In outline:
as §1

For series [4], the system named is Spleen. Description: Biodistribution in NMRI mouse spleen at 6 MBq/ml, iv after 2 mins by gamma counting. In kind it is ADME, organism-based. The note with it: in vivo. In a few lines:
as §1

Series [5] can be described thus: Metabolic stability in NMRI mouse brain at 6 MBq/ml, iv after 30 mins by HPLC analysis. In kind it is ADME, organism-based. The note with it: read-out: Stability. In a few lines: (§2)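 Normal NMRI mice were given the tracer IV, and plasma and brain were sampled at 2, 10 or 30 min. The percentage of intact tracer was measured by reversed-phase HPLC with 0.05 M ammonium acetate pH 6.9/acetonitrile eluent, 30/70 for plasma and 40/60 for brain, at 1 ml/min.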

Series [6] relates to Stomach. The series is described as follows: Biodistribution in NMRI mouse stomach at 6 MBq/ml, iv after 60 mins by gamma counting. In kind it is ADME, organism-based. The settings on record: in vivo, 1 h. In outline:
as §1

A short description of series [7]: Metabolic stability in NMRI mouse plasma at 6 MBq/ml, iv after 2 mins by HPLC analysis. The settings on record: read-out: Stability. In kind it is ADME, organism-based. In a few lines:
as §2

The target of series [8] is Cannabinoid receptor 1 (Homo sapiens, UniProt P21554). Description: Displacement of [3H]-SR141716A from human CB1 receptor expressed in CHO cells after 1 hrs by beta counting. In kind it is cell-based. (Displacement assays read how much labelled ligand stays bound in the presence of the test substance.)
In series [9] the test system is Lung. The series is described as follows: Biodistribution in NMRI mouse lungs at 6 MBq/ml, iv after 2 mins by gamma counting. The note with it: in vivo. In kind it is ADME, organism-based. In a few lines: as §1
For series [10], the target named is T1, Cannabinoid receptor 2. The series is described as follows: Displacement of [3H]-CP55940 from human CB2 receptor expressed in CHO cells after 1 hrs by beta counting. In kind it is cell-based.
The subject of series [11] is Lung. Description: Biodistribution in NMRI mouse lungs at 6 MBq/ml, iv after 60 mins by gamma counting. In kind it is ADME, organism-based. The note with it: in vivo, 1 h. In a few lines:
as §1

Series [12] has as its system Stomach. The series is described as follows: Biodistribution in NMRI mouse stomach at 6 MBq/ml, iv after 2 mins by gamma counting. In kind it is ADME, organism-based. The settings on record: in vivo. In a few lines: as §1
Series [13] deals with Kidney. Description: Biodistribution in NMRI mouse kidney at 6 MBq/ml, iv after 2 mins by gamma counting. In kind it is ADME, organism-based. The settings on record: in vivo. In outline:
as §1

Series [14] in a line: Biodistribution in NMRI mouse urine at 6 MBq/ml, iv after 60 mins by gamma counting. In kind it is ADME, organism-based. The note with it: in vivo, 1 h. In a few lines: as §1
The subject of series [15] is Intestine. Description: Biodistribution in NMRI mouse intestine at 6 MBq/ml, iv after 60 mins by gamma counting. In kind it is ADME, organism-based. The settings on record: in vivo, 1 h. In outline:
as §1

For series [16], the system named is Brain. Description: Biodistribution in NMRI mouse brain at 6 MBq/ml, iv after 60 mins by gamma counting. In kind it is ADME, organism-based. The settings on record: in vivo, 1 h. In a few lines: as §1
Series [17] in a line: Metabolic stability in NMRI mouse brain at 6 MBq/ml, iv after 10 mins by HPLC analysis. In kind it is ADME, organism-based. The note with it: read-out: Stability. In outline: as §2
Series [18] deals with Heart. The series is described as follows: Biodistribution in NMRI mouse heart at 6 MBq/ml, iv after 60 mins by gamma counting. The settings on record: in vivo, 1 h. In kind it is ADME, organism-based. In a few lines:
as §1

For series [19], the system named is Spleen. Description: Biodistribution in NMRI mouse spleen at 6 MBq/ml, iv after 60 mins by gamma counting. In kind it is ADME, organism-based. The note with it: in vivo, 1 h. In outline: as §1
The nature of series [20]: Octanol-phosphate buffer partition coefficient, log D of the compound at pH 7.4. In kind it is physicochemical. In a few lines: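 Radiolabelled tracer partitioned between 1-octanol and 0.025 M phosphate buffer pH 7.4; log D from distribution of radioactivity.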
Series [21] in a line: Biodistribution in NMRI mouse urine at 6 MBq/ml, iv after 2 mins by gamma counting. The note with it: in vivo. In kind it is ADME, organism-based. In a few lines: as §1
The nature of series [22]: Metabolic stability in NMRI mouse plasma at 6 MBq/ml, iv after 10 mins by HPLC analysis. The settings on record: read-out: Stability. In kind it is ADME, organism-based. In outline:
as §2

Series [23] relates to Intestine. The series is described as follows: Biodistribution in NMRI mouse intestine at 6 MBq/ml, iv after 2 mins by gamma counting. In kind it is ADME, organism-based. The settings on record: in vivo. In a few lines:
as §1

Series [24] concerns Brain. The series is described as follows: Biodistribution in NMRI mouse brain at 6 MBq/ml, iv after 2 mins by gamma counting. In kind it is ADME, organism-based. The settings on record: in vivo. In a few lines: as §1
Series [25] deals with Blood. The series is described as follows: Biodistribution in NMRI mouse blood at 6 MBq/ml, iv after 60 mins by gamma counting. In kind it is ADME, organism-based. The note with it: in vivo, 1 h. In outline:
as §1

Series [26] can be described thus: Metabolic stability in NMRI mouse brain at 6 MBq/ml, iv after 2 mins by HPLC analysis. The settings on record: read-out: Stability. In kind it is ADME, organism-based. In a few lines:
as §2

The test system of series [27] is Liver. Description: Biodistribution in NMRI mouse liver at 6 MBq/ml, iv after 2 mins by gamma counting. In kind it is ADME, organism-based. The settings on record: in vivo. In outline:
as §1

Series [28] deals with Pancreas. Description: Biodistribution in NMRI mouse pancreas at 6 MBq/ml, iv after 60 mins by gamma counting. In kind it is ADME, organism-based. The settings on record: in vivo, 1 h. In a few lines:
as §1

A short description of series [29]: Metabolic stability in NMRI mouse plasma at 6 MBq/ml, iv after 30 mins by HPLC analysis. In kind it is ADME, organism-based. The settings on record: read-out: Stability. In a few lines: as §2
In series [30] the test system is Blood. Description: Biodistribution in NMRI mouse blood at 6 MBq/ml, iv after 2 mins by gamma counting. In kind it is ADME, organism-based. The settings on record: in vivo. In a few lines:
as §1

In series [31] the test system is Heart. The series is described as follows: Biodistribution in NMRI mouse heart at 6 MBq/ml, iv after 2 mins by gamma counting. In kind it is ADME, organism-based. The settings on record: in vivo. In outline:
as §1

Series [32] relates to Pancreas. Description: Biodistribution in NMRI mouse pancreas at 6 MBq/ml, iv after 2 mins by gamma counting. In kind it is ADME, organism-based. The note with it: in vivo. In a few lines:
as §1

The test system of series [33] is Brain. Description: Biodistribution in Wistar rat brain after 60 mins. The settings on record: in vivo, 1 h. In kind it is ADME, organism-based.
Series [34] concerns Striatum. Description: In vivo binding affinity to human CB2 receptor D80N mutant expressed in Fisher rat right striatum at 37 MBq, iv after 60 mins by microPET study relative to left striatum. In kind it is functional. In outline:
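Normal 8-week-old Fisher rat received stereotactic AAV2/7-eGFP-T2A-hCB2R(D80N) vector in the right striatum and a control eGFP vector in the left striatum. Scanned 34 days later under 3% isoflurane in 2.0 L/min oxygen. Dynamic microPET started immediately after IV injection of about 37 MBq tracer. Images spatially normalized to stereotactic space; striatal time-activity curves from predefined volumes of interest.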

Series [35] has as its system Striatum. The series is described as follows: In vivo binding affinity to human CB2 receptor D80N mutant expressed in Fisher rat […] at 37 MBq, iv after up to 60 mins by microPET study. In kind it is functional, organism-based. The note with it: 37 M, tested as the 18F-labelled form.
Series [36] concerns the target T1, Cannabinoid receptor 2. The series is described as follows: Inverse agonist activity at human CB2 receptor expressed in CHO cells assessed as effect on [35S]-GTPgammaS binding after 1 hrs by beta counting relative to control. In kind it is functional, cell-based. The settings on record: tested as the 18F-labelled form.

Where “and” joins values, the source holds several entries; their conditions need not be identical. Identical values can stand only once. Calls of active or inactive are those of the source. The rule behind the calls is not given here.

T1 sequence (P34972 whole entry): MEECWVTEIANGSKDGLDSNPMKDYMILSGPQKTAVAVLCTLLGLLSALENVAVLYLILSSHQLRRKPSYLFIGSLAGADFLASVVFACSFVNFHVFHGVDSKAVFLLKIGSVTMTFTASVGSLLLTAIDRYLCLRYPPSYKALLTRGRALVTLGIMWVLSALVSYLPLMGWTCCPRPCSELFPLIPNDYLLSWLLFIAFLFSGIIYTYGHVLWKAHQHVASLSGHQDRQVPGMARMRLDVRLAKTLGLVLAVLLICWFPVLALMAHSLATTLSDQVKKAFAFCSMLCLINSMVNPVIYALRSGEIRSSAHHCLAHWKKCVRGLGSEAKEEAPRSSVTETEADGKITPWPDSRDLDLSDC
Cannabinoid receptor 1, sequence (P21554 whole entry): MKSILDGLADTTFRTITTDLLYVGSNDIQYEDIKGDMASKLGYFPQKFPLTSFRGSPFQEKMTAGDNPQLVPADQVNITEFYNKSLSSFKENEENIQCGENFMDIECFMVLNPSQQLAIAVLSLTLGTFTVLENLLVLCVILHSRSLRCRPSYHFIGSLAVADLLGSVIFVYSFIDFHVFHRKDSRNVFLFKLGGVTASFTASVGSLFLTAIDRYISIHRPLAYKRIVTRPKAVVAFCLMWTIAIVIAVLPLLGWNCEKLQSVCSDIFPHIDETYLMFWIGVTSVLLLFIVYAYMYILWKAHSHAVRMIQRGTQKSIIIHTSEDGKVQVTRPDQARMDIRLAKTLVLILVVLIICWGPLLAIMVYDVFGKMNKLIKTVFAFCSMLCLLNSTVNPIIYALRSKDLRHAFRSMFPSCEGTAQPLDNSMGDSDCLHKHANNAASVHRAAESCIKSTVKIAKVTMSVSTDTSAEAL

As a reminder, the EC50 is the midpoint of the concentration-response curve. One may read the Ki as the dissociation constant of the complex between target and ligand, obtained from inhibition or displacement. Low values mean higher affinity, high ones lower affinity. In general, logD refers to the decadic logarithm of the distribution of all forms, ionised or not, between an organic phase and buffer at a given pH. Low readings indicate a more hydrophilic compound, high ones a more lipophilic compound. Take `Cc1c(CCN2CCOCC2)c2cc(OCC[18F])ccc2n1C(=O)c1cccc(Cl)c1Cl`: in [1], the EC50 is 17.9 nM. Moreover, the Drug uptake in [2] was 2.2 %ID and 3.4 % ID/g; in series [3], 23.7 %ID and 11.4 % ID/g; in series [6] it was 1.8 %ID; in [12] it was 1.3 %ID; in series [13], 9.8 %ID and 15.8 % ID/g; in series [14] it was 1.4 %ID. Further, the Drug uptake was 35.7 %ID in series [15]; 0.7 %ID and 1.6 % ID/g in series [16]; 0.1 %ID in series [21]; 8.9 %ID in series [23]; 1.3 %ID and 2.9 % ID/g in [24]; 5 %ID and 2.1 % ID/g in series [25]. Further, the Drug uptake in [27] was 47.4 %ID and 26.3 % ID/g; in series [30], 4.5 %ID and 1.9 % ID/g. For the same compound, the SUV is recorded as 1.2 in series [2]; 4 in series [3]; 3.3 in series [4]; 4.5 in series [9]; 0.8 in series [11]; 5.5 in [13]. Moreover, the SUV was found to be 0.6 in [16]; 0.7 in [18]; 1.1 in [19]; 1 in [24]; 0.7 in [25]; 9.1 in series [27]. In addition, the SUV in [28] is 0.8; in series [30], 0.6; in series [31], 2.7; in series [32] it was 1.2. In addition, the remaining at 0.5 h amounted to 48% in [5] and 12% in series [29]. Besides, the values for the remaining at 2 min in series [7] and in series [26] were 84% and 95%, respectively. In addition, the results for the Ki in series [8] and in series [10] were 10000 nM and 27 nM, respectively. In addition, the remaining at 10 min in series [17] amounted to 79%; in series [22] it was 52%. Further, the logD in [20] came to 2.8.

`Cc1c(CCN2CCOCC2)c2cc(O[11CH3])ccc2n1C(=O)c1cccc(Cl)c1Cl` came in with a Drug uptake in series [33] of 0.1 %ID. Also, the Ratio in series [34] is 1.6.

Broadly, the Emax is the maximal effect, on the per cent scale that the assay sets. For `Cc1c(CCN2CCOCC2)c2cc(OCCF)ccc2n1C(=O)c1cccc(Cl)c1Cl`, the outcome in [35] was Active. Besides, in series [36], the Emax is -82%.

The record behind these values is ChEMBL document CHEMBL1806389, “Synthesis, in vitro and in vivo evaluation of fluorine-18 labelled FE-GW405833 as a PET tracer for type 2 cannabinoid receptor imaging” (Bioorg Med Chem, 2011).
